# From ChEMBL document CHEMBL1144562, “Synthesis of a new class of 2-anilino substituted nicotinyl arylsulfonylhydrazides as potential anticancer and antibacterial agents” (2007)
# What was measured:
# HCC 2998 = experiment: Antitumor activity against HCC2998 cells; type: functional; conditions: Homo sapiens
# A549 = experiment: Antitumor activity against A549 cells; type: functional; conditions: Homo sapiens
# SNB-75 = experiment: Antitumor activity against SNB75 cells; type: functional; conditions: Homo sapiens
# Method in brief: (§1)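 Tested in the NCI 60-human-tumour-cell-line panel at five concentrations, in 10-fold dilutions from 10^-4 to 10^-8 M. Three parameters were taken from the dose-response data, each as log10 of the molar concentration: GI50 (50% net growth inhibition), TGI (total growth inhibition) and LC50 (50% net cell death).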
# HT-29 = experiment: Antitumor activity against HT29 cells; type: functional; conditions: Homo sapiens
# COLO 205 = experiment: Antitumor activity against COLO205 cells; type: functional; conditions: Homo sapiens
# SW-620 = experiment: Antitumor activity against SW620 cells; type: functional; conditions: Homo sapiens; method in brief: as §1
# HCT-15 = experiment: Antitumor activity against HCT15 cells; type: functional; conditions: Homo sapiens
# 786-0 = experiment: Antitumor activity against 786-0 cells; type: functional; conditions: Homo sapiens
# HCT-116 = experiment: Antitumor activity against HCT116 cells; type: functional; conditions: Homo sapiens
# TK-10 = experiment: Antitumor activity against TK10 cells; type: functional; conditions: Homo sapiens; method in brief: as §1
# [1] = Antitumor activity against HL60 (TB) cells; type: functional, HL-60(TB); conditions: Homo sapiens, HL-60
# Method in brief: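 NCI 60-cell-line in vitro screen (leukaemia subpanel). Compound tested at five 10-fold dilutions from 10^-4 to 10^-8 M. Dose-response parameters: GI50 (concentration giving 50% net growth inhibition), TGI (total growth inhibition) and LC50 (50% net cell death), each reported as log10 of molar concentration.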
# Vibrio = experiment: Antibacterial activity against Vibrio species after 18 hrs; type: functional
# Method in brief: (§2)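 Disc diffusion (Kirby–Bauer) on Mueller-Hinton agar inoculated with fresh bacteria at 1-5 × 10^4 cfu mL-1. Compounds were dissolved in DMF at a range of concentrations, and discs were placed in triplicate. Plates were incubated at 30 °C for 18 h. MIC was taken as the lowest concentration giving no visible bacterial growth on the plate.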
# OVCAR-4 = experiment: Antitumor activity against OVCAR4 cells; type: functional; conditions: Homo sapiens
# Bacillus subtilis = experiment: Antibacterial activity against Bacillus subtilis MTCC 441 after 18 hrs; type: functional; conditions: MTCC 441, 18 h; method in brief: as §2
# OVCAR-8 = experiment: Antitumor activity against OVCAR8 cells; type: functional; conditions: Homo sapiens
# UACC-257 = experiment: Antitumor activity against UACC257 cells; type: functional; conditions: Homo sapiens; method in brief: as §1
# Pseudomonas aeruginosa = experiment: Antibacterial activity against Pseudomonas aeruginosa MTCC 424 after 18 hrs; type: functional; conditions: MTCC 424, 18 h; method in brief: as §2
# SK-OV-3 = experiment: Antitumor activity against SKOV3 cells; type: functional; conditions: Homo sapiens; method in brief: as §1
# SK-MEL-28 = experiment: Antitumor activity against SK-MEL-28 cells; type: functional; conditions: Homo sapiens
# NCI-H226 = experiment: Antitumor activity against NCI-H226 cells; type: functional; conditions: Homo sapiens
# [2] = Antitumor activity against MALME 3M cells; type: functional; conditions: Homo sapiens
# Escherichia coli = experiment: Antibacterial activity against Escherichia coli MTCC 448 after 18 hrs; type: functional; conditions: MTCC 448, 18 h; method in brief: as §2
# M14 = experiment: Antitumor activity against M14 cells; type: functional; conditions: Homo sapiens
# SF-268 = experiment: Antitumor activity against SF268 cells; type: functional; conditions: Homo sapiens
# T47D = experiment: Antitumor activity against T47D cells; type: functional; conditions: Homo sapiens; method in brief: as §1
# PC-3 = experiment: Antitumor activity against PC3 cells; type: functional; conditions: Homo sapiens
# HOP-62 = experiment: Antitumor activity against HOP62 cells; type: functional; conditions: Homo sapiens
# DU-145 = experiment: Antitumor activity against DU145 cells; type: functional; conditions: Homo sapiens
# SF-539 = experiment: Antitumor activity against SF539 cells; type: functional; conditions: Homo sapiens
# SF-295 = experiment: Antitumor activity against SF295 cells; type: functional; conditions: Homo sapiens
# [3] = tested on: Staphylococcus epidermidis; experiment: Antibacterial activity against Staphylococcus epidermidis MTCC 435 after 18 hrs; type: functional; conditions: MTCC 435, 18 h; method in brief: as §2
# SNB-19 = experiment: Antitumor activity against SNB19 cells; type: functional; conditions: Homo sapiens; method in brief: as §1
# U-251 = experiment: Antitumor activity against U251 cells; type: functional; conditions: Homo sapiens; method in brief: as §1
# MOLT-4 = experiment: Antitumor activity against MOLT4 cells; type: functional; conditions: Homo sapiens
# CCRF-CEM = experiment: Antitumor activity against CCRF-CEM cells; type: functional; conditions: Homo sapiens
# [4] = Antitumor activity against LOX IMV1 cells; type: functional; conditions: Homo sapiens
# MCF7 = experiment: Antitumor activity against MCF7 cells; type: functional; conditions: Homo sapiens
# MDA-MB-231 = experiment: Antitumor activity against MDA-MB-231 cells; type: functional; conditions: Homo sapiens
# KM12 = experiment: Antitumor activity against KM12 cells; type: functional; conditions: Homo sapiens
# A498 = experiment: Antitumor activity against A498 cells; type: functional; conditions: Homo sapiens
# ACHN = experiment: Antitumor activity against ACHN cells; type: functional; conditions: Homo sapiens
# [5] = read-out: Log LC50 (the source's name) (converted)
smiles,measurement,setting,value
O=C(NNS(=O)(=O)c1ccc(Cl)cc1Cl)c1cccnc1Nc1ccc(Cl)cc1,GI50,HCC 2998,13.5 µM
same,LC50,HCC 2998,61.7 µM
same,TGI,HCC 2998; read-out: Log TGI (converted),28.8 µM
same,GI50,A549,24.5 µM
same,LC50,A549,> 100 µM
same,TGI,A549; read-out: Log TGI (converted),70.8 µM
same,GI50,SNB-75,22.4 µM
same,CC50,SNB-75; [5],> 100 µM
same,TGI,SNB-75; read-out: Log TGI (converted),85.1 µM
same,GI50,HT-29,22.9 µM
same,LC50,HT-29,> 100 µM
same,TGI,HT-29; read-out: Log TGI (converted),53.7 µM
same,GI50,COLO 205,12 µM
same,LC50,COLO 205,49 µM
same,TGI,COLO 205; read-out: Log TGI (converted),24.5 µM
same,GI50,SW-620,28.2 µM
same,CC50,SW-620; [5],> 100 µM
same,TGI,SW-620; read-out: Log TGI (converted),> 100 µM
same,GI50,HCT-15,33.1 µM
same,LC50,HCT-15,100 µM
same,TGI,HCT-15; read-out: Log TGI (converted),> 100 µM
same,GI50,786-0,19.5 µM
same,"LC50 (lethal concentration, 50%)",786-0,> 100 µM
same,TGI,786-0; read-out: Log TGI (converted),49 µM
same,GI50,HCT-116,15.5 µM
same,LC50,HCT-116,53.7 µM
same,TGI,HCT-116; read-out: Log TGI (converted),28.8 µM
same,GI50,TK-10,28.8 µM
same,LC50,TK-10,> 100 µM
same,TGI,TK-10; read-out: Log TGI (converted),85.1 µM
same,GI50,[1],24 µM
same,LC50,[1],83.2 µM
same,TGI,[1]; read-out: Log TGI (converted),44.7 µM
same,MIC,Vibrio,14 µg/mL
same,GI50,OVCAR-4,28.8 µM
same,"LC50 (lethal concentration, 50%)",OVCAR-4,> 100 µM
same,TGI,OVCAR-4; read-out: Log TGI (converted),> 100 µM
same,MIC,Bacillus subtilis,15 µg/mL
same,GI50,OVCAR-8,26.9 µM
same,CC50,OVCAR-8; [5],> 100 µM
same,TGI,OVCAR-8; read-out: Log TGI (converted),74.1 µM
same,GI50,UACC-257,22.9 µM
same,LC50,UACC-257,> 100 µM
same,TGI,UACC-257; read-out: Log TGI (converted),60.3 µM
same,MIC,Pseudomonas aeruginosa,> 25 µg/mL
same,GI50,SK-OV-3,17 µM
same,CC50,SK-OV-3; [5],> 100 µM
same,TGI,SK-OV-3; read-out: Log TGI (converted),52.5 µM
same,GI50,SK-MEL-28,35.5 µM
same,LC50,SK-MEL-28,> 100 µM
same,TGI,SK-MEL-28; read-out: Log TGI (converted),> 100 µM
same,GI50,NCI-H226,24 µM
same,CC50,NCI-H226; [5],> 100 µM
same,TGI,NCI-H226; read-out: Log TGI (converted),58.9 µM
same,GI50,[2],34.7 µM
same,CC50,[2]; [5],> 100 µM
same,TGI,[2]; read-out: Log TGI (converted),34.7 µM
same,MIC,Escherichia coli,20 µg/mL
same,GI50,M14,19.1 µM
same,LC50,M14,79.4 µM
same,TGI,M14; read-out: Log TGI (converted),38.9 µM
same,GI50,SF-268,36.3 µM
same,LC50,SF-268,> 100 µM
same,TGI,SF-268; read-out: Log TGI (converted),100 µM
same,GI50,T47D,10.7 µM
same,CC50,T47D; [5],> 100 µM
same,TGI,T47D; read-out: Log TGI (converted),51.3 µM
same,GI50,PC-3,23.4 µM
same,LC50,PC-3,> 100 µM
same,TGI,PC-3; read-out: Log TGI (converted),81.3 µM
same,GI50,HOP-62,16.6 µM
same,CC50,HOP-62; [5],85.1 µM
same,TGI,HOP-62; read-out: Log TGI (converted),38 µM
same,GI50,DU-145,41.7 µM
same,LC50,DU-145,> 100 µM
same,TGI,DU-145; read-out: Log TGI (converted),> 100 µM
same,GI50,SF-539,19.1 µM
same,LC50,SF-539,> 100 µM
same,TGI,SF-539; read-out: Log TGI (converted),44.7 µM
same,GI50,SF-295,30.2 µM
same,CC50,SF-295; [5],> 100 µM
same,TGI,SF-295; read-out: Log TGI (converted),77.6 µM
same,MIC,[3],17 µg/mL
same,GI50,SNB-19,26.9 µM
same,CC50,SNB-19; [5],> 100 µM
same,TGI,SNB-19; read-out: Log TGI (converted),100 µM
same,GI50,U-251,34.7 µM
same,LC50,U-251,> 100 µM
same,TGI,U-251; read-out: Log TGI (converted),100 µM
same,GI50,MOLT-4,19.5 µM
same,LC50,MOLT-4,> 100 µM
same,TGI,MOLT-4; read-out: Log TGI (converted),57.5 µM
same,LC50,CCRF-CEM,> 100 µM
same,GI50,CCRF-CEM; read-out: GI50,6.62 µM
same,TGI,CCRF-CEM; read-out: Log TGI (converted),> 100 µM
same,GI50,CCRF-CEM; read-out: pGI50 (converted),6.61 µM
same,GI50,[4],20.9 µM
same,LC50,[4],> 100 µM
same,TGI,[4]; read-out: Log TGI (converted),46.8 µM
same,GI50,MCF7,35.5 µM
same,LC50,MCF7,> 100 µM
same,TGI,MCF7; read-out: Log TGI (converted),> 100 µM
same,GI50,MDA-MB-231,19.1 µM
same,LC50,MDA-MB-231,> 100 µM
same,TGI,MDA-MB-231; read-out: Log TGI (converted),50.1 µM
same,GI50,KM12,13.8 µM
same,CC50,KM12; [5],58.9 µM
same,TGI,KM12; read-out: Log TGI (converted),28.8 µM
same,GI50,A498,25.1 µM
same,LC50,A498,91.2 µM
same,TGI,A498; read-out: Log TGI (converted),47.9 µM
same,GI50,ACHN,29.5 µM
same,LC50,ACHN,> 100 µM
same,TGI,ACHN; read-out: Log TGI (converted),93.3 µM
